Only some compounds are listed: those with a hit (about 1.2% of all), similar ones and a draw of the others.
CRFBP-R2 agonist: agonists of human CRF-binding protein/CRF-R2 receptor complex. HEK293 CRF-R2/CRF-BP, calcium dye fluorescence (FLIPR); percent of saturating CRF peptide response. activation, % at 13.2 µM. actives 0.46% (n = 350,000);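 active means activation of at least 50%, plus an integration ratio under a set limit after plate pattern correction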;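 further: plate controls were neutral control wells without compound for no effect and CRF at EC100 for full effect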
zfTRPN1 agonist: activates the zebrafish TRPN1 channel; actives 0.18% (n = 220,000); HEK293 zebrafish TRPN1-YFP, Fluo-8 calcium fluorescence; 100% = response to 87 µM carbachol; activation, % at 3 µM;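 active means activation above its plate's cutoff, the mean activation of test wells on that plate plus 3 SD, cut at about 19% in these data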;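 further: 0% = DMSO alone and 100% = 87 µM carbachol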
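Material – zebrafish TRPN1-YFP in HEK293 cells · Doses – 3 µM single point · Schedule – dye 1 h 37 °C plus 30 min RT · Signal – Fluo-8 calcium fluorescence, excitation 470-495 nm, emission 515-575 nm · Read-out – % activation versus carbachol response · Control set – carbachol high, DMSO low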
CRFBP-R2 block: CRF-BP/CRF-R2 complex antagonism. inhibition, % at 11.8 µM. HEK293 CRF-R2/CRF-BP, CRF-induced calcium fluorescence. actives 0.59% (n = 350,000). AID 588475;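 active means inhibition of the ligand-induced calcium signal above about 50% at the single tested concentration, limit read from the data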
TRPML3 ag: human mucolipin-3 channel agonism. HEK293 TRPML3-YFP, Fluo-8 calcium fluorescence; 100% = the carbachol control signal. Q8TDD5. AID 1448. activation, % at 3 µM. actives 0.29% (n = 220,000);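 active means activation above its plate's cutoff, the mean activation of the plate's test wells plus 3 SD, cut at about 12% in these data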;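 further: 0% = DMSO only wells and 100% = carbachol wells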
Target sequence (Q8TDD5 whole entry, looked up): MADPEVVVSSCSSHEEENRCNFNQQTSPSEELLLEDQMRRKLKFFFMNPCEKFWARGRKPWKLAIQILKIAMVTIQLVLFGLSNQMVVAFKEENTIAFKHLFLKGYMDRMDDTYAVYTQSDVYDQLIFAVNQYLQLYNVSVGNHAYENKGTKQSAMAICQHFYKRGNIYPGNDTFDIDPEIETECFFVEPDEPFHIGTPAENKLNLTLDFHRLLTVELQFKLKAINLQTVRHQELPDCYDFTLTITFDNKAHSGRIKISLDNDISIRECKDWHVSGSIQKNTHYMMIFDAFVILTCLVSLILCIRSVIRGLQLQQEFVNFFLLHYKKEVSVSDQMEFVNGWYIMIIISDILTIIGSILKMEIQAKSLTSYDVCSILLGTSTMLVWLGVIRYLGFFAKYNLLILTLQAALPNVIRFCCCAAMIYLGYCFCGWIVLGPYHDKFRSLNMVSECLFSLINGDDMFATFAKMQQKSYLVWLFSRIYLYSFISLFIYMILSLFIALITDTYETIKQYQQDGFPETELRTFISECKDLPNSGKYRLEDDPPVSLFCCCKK
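Test system: HEK293 cells stably carrying human TRPML3-YFP; Doses: single dose, 3 µM final nominal compound, 0.3% DMSO final; Schedule: dye loading 1 h 37 °C then 30 min ambient, 125 s read; Technique: Fluo-8 calcium fluorescence; Benchmarks: high control carbachol 87 µM, low control DMSO.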
* = called active by the depositor; . = no result shown; ! = not confirmed by another sample.

SMILES	CRFBP-R2 agonist	zfTRPN1 agonist	CRFBP-R2 block	TRPML3 ag
COc1ccc2[nH]c3c(c2c1)CCN1C(=O)C(CC(=O)NCCc2ccccn2)C[C@H](C(=O)N(C(C)C)C(C)C)[C@@]31C (stereo not given in full)	-4	.	70*	.
CCN(CC)c1ccc2cc(-c3nnc(-c4ccncc4)o3)c(=O)oc2c1	337*	47*	-403	27*
Nc1cccc(N2C(=O)c3cccc4c(N)ccc(c34)C2=O)c1	162*	.	-120	.
CCC(C)NC(=O)CSc1nc2ccccc2c(=O)n1CCCC(=O)NCC1CCCO1 (stereo not given)	-4	1	51*	1
Cc1ccc(-c2csc3ncn(CC(=O)O)c(=O)c23)cc1C	0	.	2	.
COc1cc(Cl)c(C)cc1NC(=O)c1ccc2c(c1)OCO2	0	.	4	.
CCOc1ccccc1N(C)C(=O)Cn1ncc2c([nH]c3ccccc32)c1=O	7	.	94*	.
Cc1c(C(=O)NCC2CCCO2)sc2nc(-c3ccc(F)cc3)cn12 (stereo not given)	-5	2	56*	1
COc1ccc(/C=N/OCC(=O)NC(c2ccccc2)c2ccccc2)c(OC)c1	0	0	20	-1
COc1cc(CNc2ccc3[nH]c(=O)[nH]c3c2)ccc1OCc1ccc(F)cc1	-1	.	-10	.
Cc1ccc(SCC(=O)Nc2cc([N+](=O)[O-])ccc2O)cc1	80*	24*	92*	19*
CSCCC(=O)N1CCC(n2nccc2NC(=O)CCc2ccccc2)CC1	-1	.	8	.
Nc1ccc2c3c(cccc13)CC2	3	42*	4	20*
Cc1cc(N)n2nc(-c3ccccc3)c(-c3ccccc3)c2n1	-2	.	-7	.
CC(C(=O)Nc1ccc2c(c1)OCCO2)c1ccc([N+](=O)[O-])cc1 (stereo not given)	110*	20*	-68	13*
CCOC(=O)Cn1c(=O)oc2cc(S(=O)(=O)NCCC(C)C)ccc21	2	3	-8	0
CCCCCCc1cc2cc(C(N)=O)c(=N)oc2cc1O	.	0	.	1
Cc1cc(C(=O)OCC(=O)N2CC(=O)Nc3ccccc32)c(C)n1-c1ccc(F)cc1	-3	0	12	0
Cc1cccc(C)c1OCC(O)Cn1nnc2ccccc21 (stereo not given)	-1	0	65*	0
CC(=O)C1=C(C)NC(=S)NC1c1cc([N+](=O)[O-])ccc1O (stereo not given)	-3	1	100*	0
CSc1nnc(C)c(=O)n1COC(=O)COc1ccccc1F	1	1	1	1
N/C(=N\OC(=O)COc1ccc([N+](=O)[O-])cc1)c1ccncc1	-1	3	-6	1
CCOc1c(C)cc(-c2ncccc2O)cc1C	-4	-1	52*!	-1
Cc1cc(OCC(=O)N(Cc2ccco2)C2CCS(=O)(=O)C2)ccc1Cl (stereo not given)	-1	4	-1	1
Cc1ccc(NC(=O)CCC(=O)c2cccs2)c(Br)c1	1	.	8	.
SMILES	CRFBP-R2 agonist	zfTRPN1 agonist	CRFBP-R2 block	TRPML3 ag
COc1ccc(C(=O)/C(C#N)=N/Nc2ccc([N+](=O)[O-])cc2)cc1	23	11	71*	5
Cc1cccc(N2CCN(S(=O)(=O)c3ccc4c(c3)C(C)(C)C(=O)N4C)CC2C)c1 (stereo not given)	0	.	22	.
C=C1CN(Cc2ccccc2)S(=O)(=O)c2ccccc21	2	.	1	.
Cc1oc(C)c2c(=O)ccc3c(c12)OC(N)=C(C#N)C3c1ccccc1Cl (stereo not given)	16	2	-24	2
CCOc1ccc(-c2nc(N)ncc2Oc2cccc(OC)c2)c(O)c1	0	-1	54*	0
CC(=O)N1c2ccccc2NC2=C(C(=O)CCC2)C1c1ccco1 (stereo not given)	1	3	-2	0
CCc1sc(C(=O)NCCc2ccc(S(N)(=O)=O)cc2)cc1C	0	.	0	.
O=S(=O)(/C=C/c1ccccc1)c1ccccc1	-1	-2	-1	0
CCCCOc1ccc(OC(=O)Nc2cc(Cl)ccc2OC)cc1	-6	-1	81*	0
N#CCSc1nc2sccc2c(=O)n1-c1ccccc1	0	.	74*	.
Cc1ccc(NS(=O)(=O)c2ccccc2)c([N+](=O)[O-])c1	-3	.	28	.
